Data reported in publication PMC10762718 (RSC Advances, 2024).

Tested on: MDA-MB-231 (human breast cancer) cells
Test: MTT cell viability assay, MDA-MB-231
Type: cell-based
Conditions: MDA-MB-231, 72 h, read-out: Cell viability (%) ±SD
Outline: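 MDA-MB-231 cells were grown as a monolayer in DMEM with 10% heat-inactivated FBS and 1% penicillin-streptomycin at 37 °C in humidified CO2, subcultured every third day with trypsin-EDTA, and used before passage 8. Cells were exposed 72 h to 10, 25 and 50 μM. Medium was removed, MTT added for 3 h at 37 °C, formazan dissolved in DMSO and read at 595 nm. Viability is relative to untreated control, triplicates, ±SD. IC50 comes from the viability-versus-concentration plot.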

## CC(=O)OC[C@@H]1O[C@H](n2cc(Cn3ccc4nc(-c5ccc(C)cc5)cc(=O)n43)nn2)[C@@H](OC(C)=O)[C@H](OC(C)=O)[C@H]1OC(C)=O (stereo in doubt) [Compound 22, (2S,3S,4R,5S,6S)-2-(Acetoxymethyl)-6-(4-((7-oxo-5-(p-tolyl)pyrazolo[1,5-a]pyrimidin-1(7H)-yl)methyl)-1H-1,2,3-triazol-1-yl)tetrahydro-2H-pyran-3,4,5-triyl triacetate]
  viability at 10 µM: 92.4 ± 5.38%
  viability at 25 µM: 87.5 ± 6.74%
  viability at 50 µM: 85.4 ± 4.16%

## CC(=O)OC[C@@H]1O[C@H](n2cc(Cn3ccc4nc(-c5ccc(Br)cc5)cc(=O)n43)nn2)[C@@H](OC(C)=O)[C@H](OC(C)=O)[C@H]1OC(C)=O (stereo in doubt) [Compound 24, (2S,3S,4R,5S,6S)-2-(Acetoxymethyl)-6-(4-((5-(4-bromophenyl)-7-oxopyrazolo[1,5-a]pyrimidin-1(7H)-yl)methyl)-1H-1,2,3-triazol-1-yl)tetrahydro-2H-pyran-3,4,5-triyl triacetate]
  viability at 10 µM: 100 ± 8.01%
  viability at 25 µM: 100 ± 8.93%
  viability at 50 µM: 98.5 ± 2.89%

## CC(=O)OC[C@@H]1O[C@H](n2cc(Cn3ccc4nc(-c5ccc(Cl)cc5)cc(=O)n43)nn2)[C@@H](OC(C)=O)[C@H](OC(C)=O)[C@H]1OC(C)=O (stereo in doubt) [Compound 25, (2S,3S,4R,5S,6S)-2-(Acetoxymethyl)-6-(4-((5-(4-chlorophenyl)-7-oxopyrazolo[1,5-a]pyrimidin-1(7H)-yl)methyl)-1H-1,2,3-triazol-1-yl)tetrahydro-2H-pyran-3,4,5-triyl triacetate]
  viability at 10 µM: 98.6 ± 2.25%
  viability at 25 µM: 93.2 ± 1.96%
  viability at 50 µM: 86.2 ± 9.22%

## CC(=O)OC[C@@H]1O[C@H](n2cc(Cn3ccc4nc(-c5ccc(C(F)(F)F)cc5)cc(=O)n43)nn2)[C@@H](OC(C)=O)[C@H](OC(C)=O)[C@H]1OC(C)=O (stereo in doubt) [Compound 27, (2S,3S,4R,5S,6S)-2-(Acetoxymethyl)-6-(4-((7-oxo-5-(4-(trifluoromethyl)phenyl)pyrazolo[1,5-a]pyrimidin-1(7H)-yl)methyl)-1H-1,2,3-triazol-1-yl)tetrahydro-2H-pyran-3,4,5-triyl triacetate]
  viability at 10 µM: 93.2 ± 8.51%
  viability at 25 µM: 89.8 ± 8.75%
  viability at 50 µM: 74.8 ± 7.02%

## CC(=O)OC[C@@H]1O[C@H](n2cc(Cn3ccc4nc(-c5ccc(C(C)C)cc5)cc(=O)n43)nn2)[C@@H](OC(C)=O)[C@H](OC(C)=O)[C@H]1OC(C)=O (stereo in doubt) [Compound 28, (2S,3S,4R,5S,6S)-2-(Acetoxymethyl)-6-(4-((5-(4-isopropylphenyl)-7-oxopyrazolo[1,5-a]pyrimidin-1(7H)-yl)methyl)-1H-1,2,3-triazol-1-yl)tetrahydro-2H-pyran-3,4,5-triyl triacetate]
  viability at 10 µM: 102 ± 8.51%
  viability at 25 µM: 99.1 ± 3.51%
  viability at 50 µM: 69.5 ± 17.7%

## CC(=O)OC[C@@H]1O[C@H](n2cc(Cn3ccc4nc(-c5ccc6ccccc6c5)cc(=O)n43)nn2)[C@@H](OC(C)=O)[C@H](OC(C)=O)[C@H]1OC(C)=O (stereo in doubt) [Compound 29, (2S,3S,4R,5S,6S)-2-(Acetoxymethyl)-6-(4-((5-(naphthalen-2-yl)-7-oxopyrazolo[1,5-a]pyrimidin-1(7H)-yl)methyl)-1H-1,2,3-triazol-1-yl)tetrahydro-2H-pyran-3,4,5-triyl triacetate]
  viability at 10 µM: 89.1 ± 4.09%
  viability at 25 µM: 81.5 ± 2.58%
  viability at 50 µM: 88.4 ± 7.36%

## CC(=O)OC[C@@H]1O[C@H](n2cc(Cn3ccc4nc(-c5ccc(C)cc5)cc(=O)n43)nn2)[C@@H](OC(C)=O)[C@H](OC(C)=O)[C@@H]1OC(C)=O (stereo in doubt) [Compound 31, (2S,3R,4R,5S,6S)-2-(Acetoxymethyl)-6-(4-((7-oxo-5-(p-tolyl)pyrazolo[1,5-a]pyrimidin-1(7H)-yl)methyl)-1H-1,2,3-triazol-1-yl)tetrahydro-2H-pyran-3,4,5-triyl triacetate]
  viability at 10 µM: 81.7 ± 8.36%
  viability at 25 µM: 88.5 ± 6.73%
  viability at 50 µM: 78.8 ± 10.4%

## COc1ccc(-c2cc(=O)n3c(ccn3Cc3cn([C@H]4O[C@@H](COC(C)=O)[C@@H](OC(C)=O)[C@@H](OC(C)=O)[C@@H]4OC(C)=O)nn3)n2)cc1 (stereo in doubt) [Compound 32, (2S,3R,4R,5S,6S)-2-(Acetoxymethyl)-6-(4-((5-(4-methoxyphenyl)-7-oxopyrazolo[1,5-a]pyrimidin-1(7H)-yl)methyl)-1H-1,2,3-triazol-1-yl)tetrahydro-2H-pyran-3,4,5-triyl triacetate]
  viability at 10 µM: 92.5 ± 9.39%
  viability at 25 µM: 86.2 ± 8.63%
  viability at 50 µM: 72.5 ± 6.24%

## CC(=O)OC[C@@H]1O[C@H](n2cc(Cn3ccc4nc(-c5ccc(Cl)cc5)cc(=O)n43)nn2)[C@@H](OC(C)=O)[C@H](OC(C)=O)[C@@H]1OC(C)=O (stereo in doubt) [Compound 34, (2S,3R,4R,5S,6S)-2-(Acetoxymethyl)-6-(4-((5-(4-chlorophenyl)-7-oxopyrazolo[1,5-a]pyrimidin-1(7H)-yl)methyl)-1H-1,2,3-triazol-1-yl)tetrahydro-2H-pyran-3,4,5-triyl triacetate]
  viability at 10 µM: 78.5 ± 2.43%
  viability at 25 µM: 76.8 ± 2.43%
  viability at 50 µM: 73 ± 2.62%

## CC(=O)OC[C@@H]1O[C@H](n2cc(Cn3ccc4nc(-c5ccc(F)cc5)cc(=O)n43)nn2)[C@@H](OC(C)=O)[C@H](OC(C)=O)[C@@H]1OC(C)=O (stereo in doubt) [Compound 35, (2S,3R,4R,5S,6S)-2-(Acetoxymethyl)-6-(4-((5-(4-fluorophenyl)-7-oxopyrazolo[1,5-a]pyrimidin-1(7H)-yl)methyl)-1H-1,2,3-triazol-1-yl)tetrahydro-2H-pyran-3,4,5-triyl triacetate]
  viability at 10 µM: 82.4 ± 9.97%
  viability at 25 µM: 78.6 ± 10.1%
  viability at 50 µM: 75.3 ± 6.17%

## CC(=O)OC[C@@H]1O[C@H](n2cc(Cn3ccc4nc(-c5ccc(C(C)C)cc5)cc(=O)n43)nn2)[C@@H](OC(C)=O)[C@H](OC(C)=O)[C@@H]1OC(C)=O (stereo in doubt) [Compound 37, (2S,3R,4R,5S,6S)-2-(Acetoxymethyl)-6-(4-((5-(4-isopropylphenyl)-7-oxopyrazolo[1,5-a]pyrimidin-1(7H)-yl)methyl)-1H-1,2,3-triazol-1-yl)tetrahydro-2H-pyran-3,4,5-triyl triacetate]
  viability at 10 µM: 85.2 ± 3.5%
  viability at 25 µM: 80.5 ± 8.96%
  viability at 50 µM: 78.7 ± 2.56%

## CC(=O)OC[C@@H]1O[C@H](n2cc(Cn3ccc4nc(-c5ccc6ccccc6c5)cc(=O)n43)nn2)[C@@H](OC(C)=O)[C@H](OC(C)=O)[C@@H]1OC(C)=O (stereo in doubt) [Compound 38, (2S,3R,4R,5S,6S)-2-(Acetoxymethyl)-6-(4-((5-(naphthalen-2-yl)-7-oxopyrazolo[1,5-a]pyrimidin-1(7H)-yl)methyl)-1H-1,2,3-triazol-1-yl)tetrahydro-2H-pyran-3,4,5-triyl triacetate]
  viability at 10 µM: 92 ± 8.31%
  viability at 25 µM: 89.6 ± 9.91%
  viability at 50 µM: 67.7 ± 10.8%

## CC(=O)OC[C@@H]1O[C@H](n2cc(Cn3ccc4nc(-c5ccc6c(c5)OCO6)cc(=O)n43)nn2)[C@@H](OC(C)=O)[C@H](OC(C)=O)[C@@H]1OC(C)=O (stereo in doubt) [Compound 39, (2S,3R,4R,5S,6S)-2-(Acetoxymethyl)-6-(4-((5-(benzo[d][1,3]dioxol-5-yl)-7-oxopyrazolo[1,5-a]pyrimidin-1(7H)-yl)methyl)-1H-1,2,3-triazol-1-yl)tetrahydro-2H-pyran-3,4,5-triyl triacetate]
  viability at 10 µM: 101 ± 9.67%
  viability at 25 µM: 98.25 ± 0.34%
  viability at 50 µM: 97.5 ± 1.88%

## CC(=O)OC[C@H]1O[C@H](n2cc(Cn3ccc4nc(-c5ccc(C)cc5)cc(=O)n43)nn2)[C@@H](OC(C)=O)[C@@H](OC(C)=O)[C@@H]1OC(C)=O [Compound 40, (2R,3R,4S,5S,6S)-2-(Acetoxymethyl)-6-(4-((7-oxo-5-(p-tolyl)pyrazolo[1,5-a]pyrimidin-1(7H)-yl)methyl)-1H-1,2,3-triazol-1-yl)tetrahydro-2H-pyran-3,4,5-triyl triacetate]
  viability at 10 µM: 99 ± 7.7%
  viability at 25 µM: 92.8 ± 7.09%
  viability at 50 µM: 91.7 ± 9.12%

## CC(=O)OC[C@H]1O[C@H](n2cc(Cn3ccc4nc(-c5ccc(Br)cc5)cc(=O)n43)nn2)[C@@H](OC(C)=O)[C@@H](OC(C)=O)[C@@H]1OC(C)=O [Compound 42, (2R,3R,4S,5S,6S)-2-(Acetoxymethyl)-6-(4-((5-(4-bromophenyl)-7-oxopyrazolo[1,5-a]pyrimidin-1(7H)-yl)methyl)-1H-1,2,3-triazol-1-yl)tetrahydro-2H-pyran-3,4,5-triyl triacetate]
  viability at 10 µM: 81.3 ± 7.65%
  viability at 25 µM: 78.5 ± 6.58%
  viability at 50 µM: 75.5 ± 8.45%

## CC(=O)OC[C@H]1O[C@H](n2cc(Cn3ccc4nc(-c5ccc(Cl)cc5)cc(=O)n43)nn2)[C@@H](OC(C)=O)[C@@H](OC(C)=O)[C@@H]1OC(C)=O [Compound 43, (2R,3R,4S,5S,6S)-2-(Acetoxymethyl)-6-(4-((5-(4-chlorophenyl)-7-oxopyrazolo[1,5-a]pyrimidin-1(7H)-yl)methyl)-1H-1,2,3-triazol-1-yl)tetrahydro-2H-pyran-3,4,5-triyl triacetate]
  viability at 10 µM: 99.5 ± 10.2%
  viability at 25 µM: 95.2 ± 10.6%
  viability at 50 µM: 71.4 ± 10.5%

## CC(=O)OC[C@H]1O[C@H](n2cc(Cn3ccc4nc(-c5ccc(F)cc5)cc(=O)n43)nn2)[C@@H](OC(C)=O)[C@@H](OC(C)=O)[C@@H]1OC(C)=O [Compound 44, (2R,3R,4S,5S,6S)-2-(Acetoxymethyl)-6-(4-((5-(4-fluorophenyl)-7-oxopyrazolo[1,5-a]pyrimidin-1(7H)-yl)methyl)-1H-1,2,3-triazol-1-yl)tetrahydro-2H-pyran-3,4,5-triyl triacetate]
  viability at 10 µM: 98.4 ± 3.62%
  viability at 25 µM: 90.1 ± 6.77%
  viability at 50 µM: 89.6 ± 6.27%
